# Screening data (PubChem)
# XiGFP reactiv = X-chromosome reactivation activator; activation, % at 7.58 µM; 0.055% of 360,000 active; XiGFP mouse fibroblasts, % GFP-positive cells imaging, 3 d; cells co-treated with 5-aza-dC sensitizer; scaled so ellipticine positive control = 100%; AID 743238;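 active means mean normalized replicate activation at least 10% and every replicate at or above 10%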;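 further: 0% = median of on-plate neutral control wells and 100% = ellipticine 6 µM median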
#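 assay system = SV40-immortalized XiGFP fibroblast cells, line 68-5-11 | buffer or medium = DMEM plus 5-aza-dC sensitizer | doses = single-point pinned compound dosing | times = 3-day compound exposure, then 15 min fixation at room temperature | benchmarks = positive control ellipticine, 6 µM final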
# NSD2 inh = NSD2 (human) methyltransferase inhibition | O96028 | NSD2 peptide methylation, AlphaScreen, 120 min | inhibition, % at 12.5 µM | 0.54% of 310,000 active; in the data active means inhibition above about 50%
# SR-BI uptake up = activators of SR-BI mediated HDL lipid uptake; CHO ldlA[mSR-BI] cells, DiI-HDL uptake fluorescence, 3 h; 100 = double the neutral-control signal; activation, % at 12.5 µM; 0.096% of 320,000 active; AID 504775;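 active means mean replicate activation of at least 60% and every replicate at or above 60%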;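 further: 0% = median plate neutral-control signal and 100% = twice that signal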
#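 Assay system: LDL receptor-deficient CHO ldlA cells overexpressing murine SR-BI / Medium: BSA-supplemented, HEPES-buffered Ham's F12, pH 7.4 / Probe or stimulus: DiI-labelled HDL at 10 µg/mL final / Timing: compound with DiI-HDL co-incubation, 3 h at 37 °C / Technique: bottom-read cell fluorescence after medium removal, ex 550/em 595 nm / Measure: HDL uptake via cellular fluorescence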
# SR-BI DiI inh = blocks mouse SR-BI lipid uptake from DiI-HDL. Q61009. ldlA[mSR-BI] CHO cells, DiI-HDL uptake fluorescence, 3 h. inhibition, % at 12.5 µM. 0.96% of 320,000 active;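 active means mean replicate inhibition of at least 70% and a set share of replicates each scoring 70 or more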;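 further: 0% = median of neutral control wells and 100% = median of positive control wells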
# Target sequence (Q61009 whole entry, looked up): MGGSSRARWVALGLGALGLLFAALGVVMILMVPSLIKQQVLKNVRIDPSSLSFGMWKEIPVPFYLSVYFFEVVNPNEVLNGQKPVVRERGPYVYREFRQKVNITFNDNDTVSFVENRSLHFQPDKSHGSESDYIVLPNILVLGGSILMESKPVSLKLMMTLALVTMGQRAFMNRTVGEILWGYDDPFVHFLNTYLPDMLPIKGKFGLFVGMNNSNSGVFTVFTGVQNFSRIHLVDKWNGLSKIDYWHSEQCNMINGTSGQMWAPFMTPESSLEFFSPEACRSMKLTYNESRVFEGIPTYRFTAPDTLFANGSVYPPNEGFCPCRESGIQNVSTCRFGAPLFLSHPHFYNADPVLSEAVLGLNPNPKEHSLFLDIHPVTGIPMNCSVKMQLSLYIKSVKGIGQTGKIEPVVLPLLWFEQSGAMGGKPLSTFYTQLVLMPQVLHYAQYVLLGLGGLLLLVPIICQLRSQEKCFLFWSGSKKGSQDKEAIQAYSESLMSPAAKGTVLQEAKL
# HGIII-sPLA2 inh = Blocks human group III sPLA2 activity | 0.56% of 370,000 active | QFRET BODIPY PC-A2 liposome hydrolysis, fluorescence | inhibition, % at 12.2 µM | Q9NZ20;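 active means inhibition above mean plus 3 SD of compounds lying within the high and low control bounds, cut at about 19% in these data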;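 further: 0% = median of test compound wells and 100% = no enzyme DMSO wells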
# ARNT-TACC3 inh = ARNT/TACC3 interaction disruption | inhibition, % at 9.99 µM | Q9Y6A5 | 0.66% of 390,000 active | AlphaScreen His-ARNT PAS-B/GST-TACC3 binding, luminescence; TACC3 fragment carries E629A point mutation | AID 623870;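 active means mean inhibition of replicates at least 50% and at least half of replicates each reaching 50%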;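 further: 0% = complete ARNT plus TACC3 wells and 100% = ARNT alone without TACC3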
# AlphaScreen ctr = AlphaScreen artifact in ARNT/TACC3 counter-screen; AC50, µM (highest dose often 68 µM), for inactives: top-dose activity change, negative = signal decrease; shares compounds with ARNT-TACC3 inh; AID 651705; 50% of 1,200 active; His-ARNT PASB-GST AlphaScreen artifact counter-screen, luminescence;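 active means every separate test run was called active for a drop in luminescence, with AC50 within twice the top valid dose, actives reach about 71 µM in these data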
# An asterisk follows results filed as active; x = not tested or not shown; + = active, no number. In the library only some 2% were active in any assay of this set; here they are far more common.
SMILES,XiGFP reactiv,NSD2 inh,SR-BI uptake up,SR-BI DiI inh,HGIII-sPLA2 inh,ARNT-TACC3 inh,AlphaScreen ctr
COc1ccccc1S(=O)(=O)N(C)C[C@H]1OCc2cn(nn2)CCCC(=O)N([C@H](C)CO)C[C@@H]1C,0,x,x,x,-1,-6,x
Oc1cc(-c2ccncc2)cc2cccnc12,0,x,-9,9,-3,67*,12µM*
Cc1ccc(C(=O)Nc2nnc(-c3ccco3)o2)cc1,0,-2,-15,15,-1,29,x
Cc1nn(Cc2ccccc2)c(C)c1NC(=O)CCCn1nc([N+](=O)[O-])c(Cl)c1C,0,-1,-24,24,-2,-5,x
N/C(=N\NS(=O)(=O)c1ccccc1Cl)c1ccccn1,0,-2,11,-11,2,55*,-9%
Oc1ccc(CN2CCN(Cc3ccccc3)CC2)c2cccnc12,x,x,-19,19,4,65*,6µM*
CCOC(=O)[C@H]1[C@H]2COc3ccc(C)cc3[C@@H]2N2C(=O)c3ccc(Cl)cc3NC(=O)[C@@]12C,0,x,11,-11,0,-2,x
C[C@H](CO)N1C[C@H](C)[C@@H](CN(C)S(=O)(=O)c2cn(C)cn2)Oc2c(NS(=O)(=O)c3ccccc3)cccc2C1=O,0,x,-11,11,2,-4,x
CC=Cc1ccc2n(c1=O)C[C@@H]1[C@@H](CO)[C@H](C(=O)NCC(F)(F)F)N(CCC)[C@H]21 (mixture of isomers),0,x,x,x,x,0,x
COc1ccc2nc(-c3ccc(N)cc3)[nH]c2c1,x,-2,-1,1,2,0,x
O=C(Cc1ccccc1)Nc1nnc(-c2ccco2)o1,0,-3,41,-41,8,65*,-19%
O=C(Nc1cccc(F)c1)c1cccnc1NCCc1ccccc1,0,-9,-24,24,-16,+,-4%
CC(=O)Nc1ccc2nc3ccccc3nc2c1,0,4,28,-28,4,32*,-14%
CCN(CC)C(=O)CSc1nnc(-c2ccccn2)n1-c1ccc(C)c(C)c1,x,1,-19,19,3,52*,-9%
COc1ccc2ccccc2c1/C=N/NC(=S)Nc1cc(S(=O)(=O)N2CCOCC2)ccc1N1CCOCC1,0,-4,17,-17,1,-6,x
NS(=O)(=O)c1ccc(CCNC(=O)c2ccc(=O)[nH]c2)cc1,0,7,x,x,10,-5,x
O=C(Nc1ccc2c(c1)OCO2)N[C@@H]1CC[C@H](CCNC(=O)C2CCCC2)O[C@@H]1CO,0,x,x,x,x,1,x
Cn1c(CCNC(=O)c2ccc(Cl)c(Cl)c2)nnc1SCc1ccc(Cl)c(Cl)c1,x,1,-37,37,3,60*,-2%
CC(C)N1C(=S)N(Cc2ccco2)C(=O)C1CC(=O)Nc1ccccc1 (configuration not stated),0,1,10,-10,-12,-4,x
CNC(=S)/N=C/NOCc1c(Cl)cccc1Cl,0,-2,2,-2,5,29,x
Cc1cc(C(=O)Nc2cccc3c2O[C@@H](CN(C)Cc2ccc(-c4ccccc4)cc2)[C@@H](C)CN([C@@H](C)CO)C3=O)n(C)n1,0,x,x,x,x,-4,x
O=C(Nc1ccc(F)cc1)c1cccnc1NCCc1ccccc1,1,-7,-22,22,1,-8,x
Clc1ccc(OCc2nc(-c3ccccn3)n[nH]2)cc1,x,-2,4,-4,-1,66*,28µM*
NC1=NN=C(N2N=C(c3ccccc3)CC2(O)C(F)(F)F)n2ncnc2C1 (configuration not stated),0,4,17,-17,-35,54*,-1%
c1ccc(-c2cc3nc(NCC4CC4)nc(NCC4CCCCC4)c3s2)cc1,0,-4,x,x,11,x,x
Cc1[nH][nH]c(=O)c1C(c1ccc(Br)cc1)c1c(C)[nH][nH]c1=O,0,6,-4,4,-36,11*,-2%
CC(=O)N(C)C1=C(O)c2ccccc2C(=O)C1=O,x,9,4,-4,2,11*,5%
c1ccc(-c2nnc(-c3ccccn3)nc2NCCc2ccccn2)cc1,x,x,x,x,x,x,1.8µM*
